# Screening data (PubChem)
# Rows were chosen to be rich in hits. Some 4% of all compounds tested hit in one or more screens of this group.
# ABHD5 PLIN5 PPI – ABHD5-PLIN5 protein interaction inhibition; Q00G26+Q8WTS1; Split G. princeps luciferase complementation, luminescence, 4 h; inhibition, % at 4 µM; actives 0.78% (n = 360,000);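 active = inhibition above the mean inhibition across every tested compound plus 3 SD, cut at about 22% in these data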
# Mdm2 MdmX PPI – disrupts the human Mdm2-MdmX interaction. actives 3% (n = 330,000). inhibition, % at 8 µM. SaOS-2 split-luciferase Mdm2/MdmX complementation, luminescence;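 active = inhibition of at least 50% at 8 µM in the primary screen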
# UPR XBP1 act – adaptive UPR (XBP1) activation. AID 463104. activation, % at 20 µM. CHO-XBP1 luciferase reporter, IRE1-XBP1 UPR activation, luminescence; percent of tunicamycin response, DMSO as zero. actives 0.33% (n = 330,000);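 active = versus positive control, 20 µM dose yields 30% or more activation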
#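 Material – CHO cell line with stable XBP1 luciferase reporter · Buffer or medium – F12 plus 10% FBS · Compound – single point, 20 µM final compound, 1% DMSO · Schedule – 16-18 h cell attachment at 37 °C, then 6 h compound exposure · Signal – Steady-Glo luminescence read · Benchmarks – high control tunicamycin 10 µg/mL final, low control DMSO vehicle only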
# UPR CHOP act – apoptotic UPR (CHOP) activation; activation, % at 10 µM; actives 0.34% (n = 330,000); CHO-CHOP luciferase reporter, luminescence; percent of tunicamycin response over DMSO baseline; AID 449763;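 active = at 10 µM dose, activation of 40% or more, normalized to positive control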
#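 Test system: CHO-CHOP cells, stable luciferase reporter of PERK-eIF2a-CHOP signalling | Quantity: 500 CHO-CHOP cells per well | Buffer or medium: F12 plus 10% serum | Compound dosing: 10 µM single point, 0.5% DMSO | Schedule: 6 h compound treatment, 37 °C | Signal: Luciferase luminescence | Control set: Tunicamycin high control, DMSO low control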
# Granule exo inh – blocks lytic granule exocytosis; inhibition, % at 10 µM; TALL-104 LAMP-1 surface exposure, flow cytometry; cells stimulated with thapsigargin and PMA; actives 0.66% (n = 360,000); AID 651702;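 active = inhibition above about 55%, limit read from the data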
# Exocytosis CP01 – lytic granule exocytosis inhibition; shares compounds with Granule exo inh; TALL-104 cells, LAMP-1 externalization, flow cytometry; stimulated with PMA plus thapsigargin; actives 11% (n = 1,500); inhibition, % at 10 µM; in the data active = inhibition above about 60%
# Hits are given with their value; i = inactive; nt = no result given.
SMILES,ABHD5 PLIN5 PPI,Mdm2 MdmX PPI,UPR XBP1 act,UPR CHOP act,Granule exo inh,Exocytosis CP01
CCOC(=O)N1CCN(S(=O)(=O)c2ccc(C(=O)N(CCCN(C)C)c3nc4ccc(CC)cc4s3)cc2)CC1,i,i,i,i,62.3,i
O=C(NCCO)C(=O)Nc1cc2c3c(c1)CC(=O)N3CCC2,i,i,i,i,i,nt
ON=C1CCCCCCCC1,i,nt,nt,nt,i,nt
Cc1nn(C)c(C)c1CN(C)C(=O)C1CCC(=O)N(C2CCCCCC2)C1 (configuration not stated),i,i,i,i,i,nt
Cc1cccc(NC(=O)CSc2nnc(-c3cc(C)n(-c4ccccc4)c3C)o2)c1C,i,i,i,i,i,nt
COc1ccccc1OCCCn1cc(C#N)c2ccccc21,i,i,i,i,i,nt
COc1ccccc1N(CC(=O)NCCc1ccccc1)C(=O)CCC(=O)Nc1cc(C)ccn1,i,i,i,i,62,i
Cc1nc(N2CCN(C)CC2)c2c(C)c(C(=O)Nc3ccc(F)cc3)sc2n1,i,i,i,i,i,nt
C[C@@H](c1ccccc1)N1C[C@@H](COCc2ccccc2)Oc2cc(N3CC[C@H](N(C)C)C3)ccc2S1(=O)=O,i,nt,nt,nt,70,i
CCOC(=O)c1c(NC(=O)c2ccco2)sc(C(=O)N2CCCC2)c1C,i,i,i,i,i,nt
NC(=O)NC(=O)CSc1nc2sc(-c3ccccc3)cc2c(=O)n1-c1ccccc1,i,i,i,i,i,nt
O=C(CCCNC(=O)/C(=C\c1ccccc1F)NC(=O)c1ccccc1)OCc1ccccc1,i,i,i,i,i,nt
CC(C)(C)NC(=O)C(OC(=O)c1cccs1)c1ccc(F)cc1 (configuration not stated),i,i,i,i,66,i
COc1cc(OC)cc(C(=O)Nc2cccc3cccnc23)c1,i,i,i,i,i,nt
O=C(CCN1C(=O)/C(=C\c2ccccc2F)SC1=S)Nc1ccc(C(=O)O)c(O)c1,i,i,i,i,i,nt
COc1cc2nc(N(CCCN(C)C)C(=O)c3ccc(C(=O)c4ccccc4)cc3)sc2cc1OC,i,i,i,i,i,nt
Cc1cccc(COCC(CC(C)C)N2CCN(C(=O)c3ccc(C(C)(C)C)cc3)CCC2=O)c1 (configuration not stated),i,i,i,i,66.1,i
CC(C)(C)[C@@H]1CCC(=O)N(CC[C@H](Sc2ccc(Br)cc2)c2ccccc2)CC1,i,i,i,i,65,i
CCC(CC)C(=O)Nc1ccc(Sc2ccc([N+](=O)[O-])cc2)cc1,i,i,i,i,56,i
CCOc1ccc(CCN2C(=S)N([C@@H](CC(C)C)CN3CCCC3CN3C(=S)NC[C@@H]3Cc3ccc(O)cc3)C[C@@H]2Cc2ccc(O)cc2)cc1 (some centres not stated),i,nt,nt,nt,i,nt
C[C@H](c1ccccc1)N1C[C@@H](COCc2ccccc2)Oc2cc(N3CC[C@@H](N(C)C)C3)ccc2S1(=O)=O,i,nt,nt,nt,63,i
CC1(C)CC(NC(=S)NC(=O)c2cc(Br)ccc2Cl)CC(C)(C)N1,i,i,i,i,i,nt
O=C(c1cc(S(=O)(=O)N2CCOCC2)c(Cl)cc1Cl)N1CCN(S(=O)(=O)c2cccc(F)c2)CC1,i,i,i,i,55.5,i
COc1ccc(CCN2CCCC(CN(C)Cc3cccc(OC)c3)C2)cc1 (configuration not stated),i,i,i,i,56,i
COc1ccc2sc(N(CCCN(C)C)C(=O)c3ccc(S(=O)(=O)N(C)Cc4ccccc4)cc3)nc2c1,i,i,i,i,i,nt
SMILES,ABHD5 PLIN5 PPI,Mdm2 MdmX PPI,UPR XBP1 act,UPR CHOP act,Granule exo inh,Exocytosis CP01
Cc1cc(C(=O)CSc2nc3ccccc3[nH]2)c(C)n1CC1CCCO1 (configuration not stated),i,i,i,i,90,77
CCCCCCn1c(COc2ccccc2F)nnc1SCC(=O)N1c2ccccc2NC(=O)C1(C)C,i,i,i,i,75,i
CCc1ccc(NC(=O)NCC2CCN(Cc3cccc(Cl)c3)CC2)cc1,i,i,i,i,60.9,i
COc1ccc(OCCN(C)Cc2c(O)ccc3ccccc23)cc1,i,i,i,i,i,nt
O=C(O)c1ccc(-n2cccn2)c([N+](=O)[O-])c1,i,i,i,i,i,nt
O=C(O)CCCCCN1C(=O)/C(=C\c2ccncc2)SC1=S,i,i,i,i,i,nt
Clc1nc(CN2CCCCC2)nc2sc3c(c12)CCCC3,i,i,i,i,98,i
CC(C(=O)N1CCc2ccccc21)N1CCN(S(=O)(=O)c2ccc(C(F)(F)F)cc2)CC1 (configuration not stated),i,i,i,i,i,nt
O=C(O)Cn1c(=O)n(Cc2ccccc2)c2ccccc21,i,i,i,i,57.7,i
O=C(Nc1ccc(CN2CCOCC2)cc1)c1ccc(-c2cccc(Cl)c2)o1,i,i,i,i,i,nt
COC(=O)C(NC(=O)CNS(=O)(=O)c1ccc(Br)cc1)c1ccccc1 (configuration not stated),i,i,i,i,62,i
COc1ccc(/C=N/n2cnc3c([nH]c4ccc(C)cc43)c2=O)cc1CN1CCCC1,i,i,i,i,i,nt
CC(=O)N(CCC(c1ccccc1)c1ccco1)Cc1cccs1 (configuration not stated),i,i,i,i,i,nt
CN(c1ccccc1)S(=O)(=O)c1ccc(NC(=O)c2ccc(F)cc2)cc1,i,i,i,i,i,nt
COc1ccc(NC(=O)C2CCN(C(=O)C3CC(=O)N(c4ccc(C)cc4)C3)CC2)c(OC)c1 (configuration not stated),i,i,i,i,69,i
Cc1ccccc1SCC(=O)NNC(=O)c1ccccc1O,i,i,i,i,i,nt
CC(NC(=O)CC12CC3CC(CC(C3)C1)C2)C(=O)O (configuration not stated),i,i,i,i,63,i
CCCn1c2ccccc2c2cnn(CC(=O)O)c(=O)c21,i,i,i,i,i,nt
CC(C)(C)c1cc(CP(=O)(c2ccccc2)c2ccccc2)cc(C(C)(C)C)c1O,i,i,i,i,57,i
C(=C\c1nc(N2CCCCCC2)c2ccccc2n1)/c1ccccc1,i,i,i,i,58.2,i
COc1ccc(CN(C)CC2CCCN(CCc3ccc(F)cc3)C2)c(OC)c1OC (configuration not stated),i,i,i,i,70,i
COC(=O)C1=C(C)N(CCCC(=O)O)C(=O)NC1c1ccc2c(c1)OCO2 (configuration not stated),i,i,i,i,79,i
CC1(c2nnc(Cc3ccccc3)o2)CC(c2cccnc2)=NO1 (configuration not stated),i,i,i,i,68.1,i
CCN(CC)S(=O)(=O)c1ccc(N/N=C/c2ccc(O)cc2)nc1,i,i,i,i,i,nt
COc1cccc(CN2CCC(C(=O)Nc3ccc(-c4cccc(C)c4)cc3)CC2)c1O,i,i,i,i,74,i
CC(C)N(Cc1ccccc1)S(=O)(=O)c1ccc(F)cc1,i,i,i,i,64,i
CC(Oc1ccc(F)cc1)C(=O)Nc1cc(Cl)ccc1-n1cncn1 (configuration not stated),i,i,i,i,i,nt
